This is an account of results in ChEMBL document CHEMBL1275479, “Pharmacokinetics of miltefosine in Old World cutaneous leishmaniasis patients” (Antimicrob Agents Chemother, 2008).

For data set [1], the system named is Homo sapiens. In words: Renal toxicity in patient with cutaneous leishmaniasis assessed as mild elevation of creatinine at […], po three times a day for 28 days. Type of data set: organism-based. Set-up: route oral. The note with it: in vivo, 672 h.
A short description of data set [2]: Cmax in serum of patient with cutaneous leishmaniasis at 2.5 mg/kg, po once a day for 23 days by LC-MS/MS assay. Type of data set: ADME, organism-based. Set-up: dose 2.5 mg/kg, route oral. The note with it: human.
The species entered for data set [3] is Homo sapiens. The experiment in a line: Plasma concentration in patient with cutaneous leishmaniasis measured after 178 to 202 days by LC-MS/MS assay. The note with it: in vivo.
Data set [4] relates to Homo sapiens. In words: Hepatotoxicity in patient with cutaneous leishmaniasis assessed as mild elevation of aspartate aminotransferase at […], po three times a day for 28 days. The note with it: in vivo, 672 h. Set-up: route oral. Type of data set: toxicity, organism-based.
Data set [5] deals with Homo sapiens. The experiment in a line: Toxicity in patient with cutaneous leishmaniasis assessed as mild to moderate fatigue at […], po three times a day for 28 days. The class given is organism-based. Set-up: route oral. The following applies: in vivo, 672 h.
Data set [6] relates to Homo sapiens. In words: Plasma concentration in patient with cutaneous leishmaniasis at […], po three times a day measured after 22 to 28 days by LC-MS/MS assay. The note with it: in vivo. Type of data set: ADME, organism-based. Set-up: route oral. In a few lines: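 31 cutaneous leishmaniasis patients given miltefosine 150 mg/day for 28 days. Venous EDTA blood was spun at about 23,100 × g, 4°C, 15 min, and plasma stored at ≤−20°C. Analysis was solid-phase extraction of 250 μl plasma, then isocratic C18 LC-MS/MS; range 4–2,000 ng/ml, higher samples diluted in blank plasma. Sampling windows: days 178–202, days 22–28.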

Data set [7] has as its system Homo sapiens. The experiment in a line: Toxicity in patient with cutaneous leishmaniasis assessed as mild to moderate gastrointestinal side-effect at […], po three times a day for 28 days. The class given is organism-based. Set-up: route oral. The following applies: in vivo, 672 h.
A short description of data set [8]: Terminal half life in patient with cutaneous leishmaniasis at 2.5 mg/kg, po once a day measured after 6 to 8 days by LC-MS/MS assay. Set-up: dose 2.5 mg/kg, route oral. The class given is ADME, organism-based. The following applies: human, in vivo.
For data set [9], the system named is Homo sapiens. The experiment in a line: Hepatotoxicity in patient with cutaneous leishmaniasis assessed as mild elevation of alanine aminotransferase at […], po three times a day for 28 days. The class given is toxicity, organism-based. Set-up: route oral. The note with it: in vivo, 672 h.
A short description of data set [10]: Terminal half life in patient with leishmaniasis at […], po three times a day for 28 days by LC-MS/MS assay. Type of data set: ADME, organism-based. Set-up: route oral. The note with it: human, in vivo. In a few lines: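 Population pharmacokinetic fit in NONMEM of 382 plasma concentrations (LC-MS/MS, LLOQ 4 ng/ml) from 31 patients on 150 mg/day for 28 days, sampled up to day 202. Nested models were compared by objective function with the log likelihood ratio test and checked with observed-versus-predicted and conditional weighted residual plots; a two-compartment model was used for the terminal half-life.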

By Cmax is commonly meant the maximum level reached in the sampled fluid or tissue. By half-life is commonly meant the time needed for the level to fall by half in the phase considered. Higher therefore signals slow decline.

For `CCCCCCCCCCCCCCCCOP(=O)([O-])OCC[N+](C)(C)C` [MILTEFOSINE], the Activity result was “Toxic” in data set [1]; 17.5 ng/mL in data set [3]; “Toxic” in data set [4]; “Toxic” in [5]; 30800 ng/mL in [6]; “Toxic” in data set [7]. The Activity entry in data set [9] is listed as “Toxic”. Besides, the highest concentration (Cmax) in data set [2] was found to be 70 µg/mL. Further, the half-life in data set [8] is 6.25 days; in data set [10] it was 30.9 days.
